This is an account of results in ChEMBL document CHEMBL1154190, “Development and screening of water-soluble analogues of progesterone and allopregnanolone in models of brain injury” (J Med Chem, 2009).

A short description of data set [1]: Inhibition of glutamate-induced excitotoxicity in rat E18 cells assessed as reduction in cell death at 5 uM pretreated for 24 hrs before glutamate challenge measured after 24 hrs by MTT assay. Format: functional. A digest of the protocol: (§1)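 Rat E18 primary cortical cells cultured 8-10 days in neurobasal medium, pretreated 24 h with compound (tested at 0.1-80 μM, DMSO <5 μL/mL medium), then glutamate 0.5 μM (in PBS pH 7.4) added for a further 24 h with compound still present. Viability by MTT formazan photometry; reduction in cell death vs glutamate-only control, mean ± SEM, ANOVA/Dunnett, p < 0.05.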
In general terms: Tetrazolium dyes change colour on reduction, which living cells bring about.

Data set [2] is described as follows: Solubility in phosphate buffered saline. In kind it is physicochemical. A digest of the protocol: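 Compound added in small portions to phosphate buffered saline at room temperature with stirring until a visible saturation end point; solubility reported as mg/mL.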
The next data set relates to Rattus norvegicus. The experiment in a line: Neuroprotective effect against traumatic brain injury-induced cerebral edema in rat assessed as decrease in edema level at 8 mg/kg administered intraperitoneally 1 hr post-TBI followed by second sc dose at 6 hrs post-TBI measured after 24 hrs relative to control. In kind it is functional. Also on record: scale not given: the % may be the effect or the level left. As to conditions: route intraperitoneal at 1 h, then subcutaneous at 6 h. A digest of the protocol: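 Bilateral medial frontal cortex contusion made with a pneumatic impactor in rats under isoflurane (5% induction, 2% maintenance, N₂O/O₂), body temperature held with a heating blanket. Dosing: 8 mg/kg in 22.5% w/v 2-hydroxypropyl-β-cyclodextrin, IP at 1 h, then SC at 6 h. Sham and vehicle groups included. At 24 h, pentobarbital overdose; pericontusional tissue dried at 60 °C, 0.3 atm for 24 h. Water % = (wet−dry)/wet×100; decrease vs vehicle, mean ± SEM.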

The nature of data set [3]: Inhibition of glutamate-induced excitotoxicity in rat E18 cells assessed as reduction in cell death at 10 uM pretreated for 24 hrs before glutamate challenge measured after 24 hrs by MTT assay. In kind it is functional. A digest of the protocol: as §1
The nature of data set [4]: Inhibition of glutamate-induced excitotoxicity in rat E18 cells assessed as reduction in cell death at 80 uM pretreated for 24 hrs before glutamate challenge measured after 24 hrs by MTT assay. In kind it is functional. A digest of the protocol: (§2)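 Rat E18 primary cortical neurons cultured 8-10 days in neurobasal medium, pretreated 24 h with compound (0.1-80 μM, DMSO, final DMSO <5 μL/mL), then glutamate 0.5 μM (in PBS pH 7.4) for 24 h with compound still present. Viability read by MTT formazan photometry; % reduction in cell death vs glutamate control, mean ± SEM, ANOVA with Dunnett's test.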

Data set [5] is described as follows: Inhibition of glutamate-induced excitotoxicity in rat E18 cells assessed as reduction in cell death at 20 uM pretreated for 24 hrs before glutamate challenge measured after 24 hrs by MTT assay. In kind it is functional. A digest of the protocol:
as §2

The mark [6] stands for this setting: phosphate buffered saline, read-out: solubility.

In general, inhibition refers to the relative decrease from the control value, in per cent. By solubility is commonly meant the dissolved amount per volume that the medium holds.

For `CC(=O)[C@H]1CC[C@H]2[C@@H]3CCC4=C[C@@H](OC(=O)[C@@H]5CCCN5)CC[C@]4(C)[C@H]3CC[C@]12C.Cl`, the inhibition at 5 µM in data set [1] amounted to 15%. Further, the solubility in data set [2] (setting [6]) amounted to 1530 µg/mL.

With `CC(=O)[C@H]1CC[C@H]2[C@@H]3CCC4=C/C(=N/OC(=O)[C@@H](N)C(C)C)CC[C@]4(C)[C@H]3CC[C@]12C.Cl`, the inhibition at 5 µM in data set [1] was determined as 27%. The molecule further came in with a solubility in data set [2] (buffer) of 13000 µg/mL. Besides, the Activity in the data set with Rattus norvegicus came to 57%.

For the molecule `CC(=O)[C@H]1CC[C@H]2[C@@H]3CC[C@H]4C[C@@H](OC(=O)[C@@H](N)C(C)C)CC[C@]4(C)[C@H]3CC[C@]12C.Cl`, in data set [2] (setting [6]), the solubility is below 50 µg/mL. Further, the Activity in the data set with Rattus norvegicus is listed as 40%.

Take `CC(=O)[C@H]1CC[C@H]2[C@@H]3CCC4=C[C@@H](OC(=O)[C@@H](N)Cc5c[nH]c6ccccc56)CC[C@]4(C)[C@H]3CC[C@]12C`: the inhibition at 5 µM in data set [1] amounted to 1%.

For `CC(=O)[C@H]1CC[C@H]2[C@@H]3CC[C@H]4C[C@H](OC(=O)[C@@H](N)C(C)C)CC[C@]4(C)[C@H]3CC[C@]12C.Cl`, the solubility in data set [2] (setting [6]) is below 50 µg/mL. In addition, the Activity with Rattus norvegicus is recorded as 49%.

On to `CC(=O)[C@H]1CC[C@H]2[C@@H]3CCC4=C[C@@H](OC(=O)[C@H](C)N)CC[C@]4(C)[C@H]3CC[C@]12C.Cl`, for which, in data set [1], the inhibition at 5 µM stood at 13%. In data set [2] (setting [6]), the solubility was 3340 µg/mL.

On to `CC(=O)[C@H]1CC[C@H]2[C@@H]3CCC4=C/C(=N\OC(=O)[C@@H](N)C(C)C)CC[C@]4(C)[C@H]3CC[C@]12C.Cl`, for which the inhibition at 5 µM in data set [1] stood at 34%. Also, in data set [2] (setting [6]), the solubility was 15200 µg/mL. The Activity in the data set with Rattus norvegicus is given as 75%.

For the molecule `CC(=O)[C@H]1CC[C@H]2[C@@H]3CCC4=C[C@@H](OC(=O)[C@@H](N)Cc5ccccc5)CC[C@]4(C)[C@H]3CC[C@]12C.Cl`, the solubility in data set [2] (setting [6]) was 610 µg/mL.

As for `CC(=O)[C@H]1CC[C@H]2[C@@H]3CCC4=C[C@@H](OC(=O)[C@@H](N)C(C)C)CC[C@]4(C)[C@H]3CC[C@]12C.Cl`, in data set [1], the inhibition at 5 µM came to 8%. For the same molecule, the solubility in data set [2] (setting [6]) came out at 3850 µg/mL.

As for `CC(=O)[C@H]1CC[C@H]2[C@@H]3CC[C@@H]4C[C@H](OC(=O)[C@@H](N)C(C)C)CC[C@]4(C)[C@H]3CC[C@]12C.Cl`, the solubility in data set [2] (setting [6]) worked out at 300 µg/mL. Moreover, in the data set on Rattus norvegicus, the Activity turned out to be 31%.

Take `CC(=O)[C@H]1CC[C@H]2[C@@H]3CC[C@@H]4C[C@@H](OC(=O)[C@@H](N)C(C)C)CC[C@]4(C)[C@H]3CC[C@]12C.Cl`: in data set [2] (setting [6]), the solubility was below 50 µg/mL. In addition, the Activity in the data set with Rattus norvegicus is listed as 11%.

Regarding `CC(C)[C@H](N)C(=O)O[C@@H](C)[C@H]1CC[C@H]2[C@@H]3CCC4=CC(=O)CC[C@]4(C)[C@H]3CC[C@]12C`, in data set [1], the inhibition at 5 µM came out at 23%. Moreover, the inhibition at 10 µM in data set [3] turned out to be 30%.

As for `CC(=O)[C@H]1CC[C@H]2[C@@H]3CC[C@H]4C[C@H](O)CC[C@]4(C)[C@H]3CC[C@]12C` [BREXANOLONE], in data set [1], the inhibition at 5 µM is -3%. The solubility in data set [2] (setting [6]) was below 50 µg/mL. Further, the inhibition at 80 µM in data set [4] was 40%.

As to `CC(=O)[C@H]1CC[C@H]2[C@@H]3CCC4=CC(=O)CC[C@]4(C)[C@H]3CC[C@]12C` [PROGESTERONE], the inhibition at 5 µM in data set [1] came out at 4%. The solubility in data set [2] (setting [6]) is below 50 µg/mL. The Activity in the data set with Rattus norvegicus was 60%. In addition, the inhibition at 20 µM in data set [5] is 42%.
